Consider 14 molecules from ChEMBL document CHEMBL3259814, “Synthesis and biological evaluation of compounds which contain pyrazole, thiazole and naphthalene ring as antitumor agents” (Bioorg Med Chem Lett, 2014).

The nature of series [1]: Antiproliferative activity against human BGC823 cells assessed as growth inhibition after 24 to 48 hrs by CCK8 assay. The class given is functional, cell-based. To be noted: BGC-823. In a few lines:
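The CCK8 assay was run on BGC823 cells alongside HeLa and HepG2 cells. Inhibition of cell proliferation was reported as IC50.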

Series [2] relates to HepG2. The series is described as follows: cells. The class given is functional, cell-based. The following applies: Homo sapiens.
Series [3] has as its system HeLa. The series is described as follows: cells. It is filed as functional, cell-based. The following applies: Homo sapiens.
Series [4] addresses Epidermal growth factor receptor (Homo sapiens, UniProt P00533). It is filed as cell-based, Sf-9.
A short description of series [5]: Antiproliferative activity against human macrophages assessed as alteration in cell morphology after 24 hrs by CCK8 assay. It is filed as cell-based, Macrophage. (Tetrazolium dyes change colour on reduction, which living cells bring about.)
For series [6], the system named is HeLa. The series is described as follows: Toxicity against human HeLa cells assessed as survival at 0.14 uM by CCK8 assay. It is filed as cell-based. A digest of the protocol:
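HeLa survival ratio was measured against compound concentration by CCK8 assay, including 0.14 µM. This was done before the migration testing.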

The subject of series [7] is HeLa. The series is described as follows: Antimetastatic activity against human HeLa cells at 0.08 to 0.12 uM by transwell migration assay. It is filed as functional, cell-based. A digest of the protocol: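 HeLa cell migration was tested at 0.08, 0.10 and 0.12 µM. Migrating cells are expressed as a percentage of an untreated control set at 100%. Data are mean ± SD, with p < 0.05 versus control.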

The source made the active and inactive calls. The rule behind the calls is not given here.

Epidermal growth factor receptor, sequence (P00533 whole entry): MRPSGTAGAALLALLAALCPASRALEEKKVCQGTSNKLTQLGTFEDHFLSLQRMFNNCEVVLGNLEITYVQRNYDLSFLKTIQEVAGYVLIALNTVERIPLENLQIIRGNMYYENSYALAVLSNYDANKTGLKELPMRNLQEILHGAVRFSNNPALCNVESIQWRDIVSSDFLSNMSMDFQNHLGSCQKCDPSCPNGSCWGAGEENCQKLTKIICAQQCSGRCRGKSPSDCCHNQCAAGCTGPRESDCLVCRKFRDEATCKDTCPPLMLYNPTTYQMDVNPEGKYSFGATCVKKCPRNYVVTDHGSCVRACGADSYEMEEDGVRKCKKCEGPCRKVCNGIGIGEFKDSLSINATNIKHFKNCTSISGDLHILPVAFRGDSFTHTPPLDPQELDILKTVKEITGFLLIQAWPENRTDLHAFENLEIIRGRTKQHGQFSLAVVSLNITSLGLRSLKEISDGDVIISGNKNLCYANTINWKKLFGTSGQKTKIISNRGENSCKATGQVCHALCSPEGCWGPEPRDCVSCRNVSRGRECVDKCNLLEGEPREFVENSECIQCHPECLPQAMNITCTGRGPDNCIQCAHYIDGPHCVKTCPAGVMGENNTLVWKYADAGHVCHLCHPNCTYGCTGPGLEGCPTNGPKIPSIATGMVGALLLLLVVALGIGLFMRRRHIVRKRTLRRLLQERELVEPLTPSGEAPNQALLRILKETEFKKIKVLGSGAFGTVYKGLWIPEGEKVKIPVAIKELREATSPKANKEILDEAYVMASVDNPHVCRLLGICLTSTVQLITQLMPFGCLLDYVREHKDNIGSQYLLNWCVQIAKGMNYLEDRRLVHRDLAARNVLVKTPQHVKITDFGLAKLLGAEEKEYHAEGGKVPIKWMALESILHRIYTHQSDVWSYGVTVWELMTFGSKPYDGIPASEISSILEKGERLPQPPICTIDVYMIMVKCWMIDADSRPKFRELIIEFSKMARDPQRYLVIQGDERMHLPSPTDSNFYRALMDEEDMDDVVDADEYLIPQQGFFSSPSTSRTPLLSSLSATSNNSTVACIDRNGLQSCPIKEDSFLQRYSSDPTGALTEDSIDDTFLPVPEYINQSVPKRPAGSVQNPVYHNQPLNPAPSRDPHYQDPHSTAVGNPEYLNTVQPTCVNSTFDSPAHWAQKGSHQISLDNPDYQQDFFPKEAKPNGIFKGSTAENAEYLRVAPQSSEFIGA

For `O=C1CSC(N2N=C(c3ccc(Cl)cc3)CC2c2ccc3ccccc3c2)=N1` (centres undefined), the 50% inhibitory concentration (IC50) (in general, the concentration that gives 50% inhibition) turned out to be 13.2 µM in series [1], 20.4 µM in series [2] and 6.32 µM in series [3].

Consider `O=C1CSC(N2N=C(c3ccc(Br)cc3)CC2c2ccc3ccccc3c2)=N1` (centres undefined), for which the IC50 in series [1] came to 11.7 µM; in series [2], 18.2 µM; in series [3] it was 4.22 µM.

Turning to `Cc1ccc(C2=NN(C3=NC(=O)CS3)C(c3ccc4ccccc4c3)C2)cc1` (centres undefined), the half-maximal inhibitory concentration (IC50) in series [1] was determined as 7.79 µM; in series [4], 3.25 µM; in series [2], 12.7 µM; in series [3], 1.76 µM.

As for `O=C1CSC(N2N=C(c3ccc(F)cc3)CC2c2cccc3ccccc23)=N1` (centres undefined), the IC50 in series [1] was found to be 19.3 µM; in series [2], 19.5 µM; in series [3] it was 11.2 µM.

For `O=C1CSC(N2N=C(c3ccc(F)cc3)CC2c2ccc3ccccc3c2)=N1` (centres undefined), the figures for the half-inhibitory concentration (IC50) in series [1], in series [2] and in series [3] were 14.9 µM, 24.1 µM and 9.17 µM, respectively.

On to `COc1ccc(C2=NN(C3=NC(=O)CS3)C(c3ccc4ccccc4c3)C2)cc1` (centres undefined), for which the IC50 in series [1] stood at 6.94 µM; in series [2] it was 10.4 µM; in series [3], 1.48 µM. For the same molecule, the CC50 (commonly the concentration at which the toxic effect on the cells reaches its halfway point) at 24 h in series [5] worked out at 363 µM.

Turning to `O=C1CSC(N2N=C(c3ccc(Br)cc3)CC2c2cccc3ccccc23)=N1` (centres undefined), the concentration for half-maximal inhibition (IC50) in series [1] came out at 14.6 µM; in series [2], 13.4 µM; in series [3], 5.81 µM.

Turning to `Cc1ccc(C2=NN(C3=NC(=O)CS3)C(c3ccc4ccccc4c3)C2)cc1C` (centres undefined), the half-maximal inhibitory concentration (IC50) in series [1] stood at 6.02 µM; in series [4], 0.12 µM; in series [2], 8.49 µM; in series [3], 0.86 µM. In addition, in series [5], the CC50 at 24 h was 397 µM. Besides, in series [6], the Activity result is reported as “Non-toxic”. In addition, the result in series [7] was Active.

Regarding `Cc1ccc(C2=NN(C3=NC(=O)CS3)C(c3cccc4ccccc34)C2)cc1` (centres undefined), the half-maximal inhibitory concentration (IC50) in series [1] came out at 10 µM; in series [2], 8.66 µM; in series [3], 3.21 µM.

For the molecule `O=C1CSC(N2N=C(c3ccccc3)CC2c2cccc3ccccc23)=N1` (centres undefined), the IC50 in series [1] turned out to be 11.2 µM; in series [2], 10.1 µM; in series [3], 4.62 µM.

On to `Cc1ccc(C2=NN(C3=NC(=O)CS3)C(c3cccc4ccccc34)C2)cc1C` (centres undefined), for which the half-maximal inhibitory concentration (IC50) in series [1] was 7.11 µM; in series [4] it was 1.32 µM; in series [2] it was 5.94 µM; in series [3], 1.33 µM. The half-maximal cytotoxic concentration (CC50) at 24 h in series [5] stood at 383 µM.

With `O=C1CSC(N2N=C(c3ccccc3)CC2c2ccc3ccccc3c2)=N1` (centres undefined), the concentration for half-maximal inhibition (IC50) was found to be 8.86 µM in series [1], 6.31 µM in series [4], 15.7 µM in series [2] and 3.18 µM in series [3]. Besides, the 50% cytotoxic concentration (CC50) at 24 h in series [5] was 345 µM.

Take `COc1ccc(C2=NN(C3=NC(=O)CS3)C(c3cccc4ccccc34)C2)cc1` (centres undefined): the half-maximal inhibitory concentration (IC50) in series [1] is 8.21 µM; in series [4], 5.53 µM; in series [2], 7.85 µM; in series [3] it was 2.54 µM. The cytotoxic concentration (CC50) at 24 h in series [5] came out at 273 µM.

Regarding `O=C1CSC(N2N=C(c3ccc(Cl)cc3)CC2c2cccc3ccccc23)=N1` (centres undefined), the 50% inhibitory concentration (IC50) in series [1] worked out at 16.4 µM; in series [2], 16.4 µM; in series [3], 8.84 µM.
